Tests used:
[1] = molecular target: Aurora kinase A (Homo sapiens, UniProt O14965); test: Inhibition of Aurora A
[2] = molecular target: Serine/threonine-protein kinase pim-1 (Homo sapiens, UniProt P11309); test: Inhibition of PIM1
[3] = molecular target: Serine/threonine-protein kinase STK11 (Homo sapiens, UniProt Q15831); test: Inhibition of LKB1
[4] = molecular target: 5'-AMP-activated protein kinase catalytic subunit alpha-1 (Homo sapiens, UniProt Q13131); test: Inhibition of AMPKalpha1
[5] = molecular target: Tyrosine-protein kinase JAK2 (Homo sapiens, UniProt O60674); test: Inhibition of JAK2
Tyrosine-protein kinase JAK2, sequence (O60674 whole entry): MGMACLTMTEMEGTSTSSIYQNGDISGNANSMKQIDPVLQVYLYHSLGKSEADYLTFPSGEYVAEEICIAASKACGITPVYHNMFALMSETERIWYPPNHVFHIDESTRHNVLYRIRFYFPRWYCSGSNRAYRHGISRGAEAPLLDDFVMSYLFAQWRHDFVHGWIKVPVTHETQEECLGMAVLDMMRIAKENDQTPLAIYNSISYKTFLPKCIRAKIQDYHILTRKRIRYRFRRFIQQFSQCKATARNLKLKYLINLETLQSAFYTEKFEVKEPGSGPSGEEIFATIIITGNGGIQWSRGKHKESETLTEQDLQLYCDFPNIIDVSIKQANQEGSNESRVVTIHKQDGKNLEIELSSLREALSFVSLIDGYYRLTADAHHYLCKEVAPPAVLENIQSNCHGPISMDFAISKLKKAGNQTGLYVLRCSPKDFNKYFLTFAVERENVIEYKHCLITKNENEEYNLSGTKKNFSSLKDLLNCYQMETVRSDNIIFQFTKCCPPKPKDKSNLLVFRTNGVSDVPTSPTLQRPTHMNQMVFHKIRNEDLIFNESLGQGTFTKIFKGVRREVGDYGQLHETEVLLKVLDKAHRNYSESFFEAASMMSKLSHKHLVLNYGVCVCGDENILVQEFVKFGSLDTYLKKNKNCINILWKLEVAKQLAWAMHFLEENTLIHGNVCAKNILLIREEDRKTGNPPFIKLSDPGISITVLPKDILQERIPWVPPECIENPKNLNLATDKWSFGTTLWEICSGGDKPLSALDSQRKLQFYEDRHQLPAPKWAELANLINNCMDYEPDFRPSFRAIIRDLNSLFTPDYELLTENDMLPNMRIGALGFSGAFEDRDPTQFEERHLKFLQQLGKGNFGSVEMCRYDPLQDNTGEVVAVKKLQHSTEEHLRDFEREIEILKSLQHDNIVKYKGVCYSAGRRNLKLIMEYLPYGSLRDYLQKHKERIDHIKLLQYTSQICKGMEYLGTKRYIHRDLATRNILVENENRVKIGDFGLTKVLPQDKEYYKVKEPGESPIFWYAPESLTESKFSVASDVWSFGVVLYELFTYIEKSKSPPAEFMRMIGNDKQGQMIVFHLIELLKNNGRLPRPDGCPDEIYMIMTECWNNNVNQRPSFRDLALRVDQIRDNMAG

[6] = molecular target: Fibroblast growth factor receptor 1 (Homo sapiens, UniProt P11362); test: Inhibition of FGFR1
[7] = system: MDA-MB-361; test: Cytotoxicity against ER activated human MDA-MB-361 cells expressing Her-2, Src and PIK3CA mutant after 72 hrs by SRB assay; assay type: functional, cell-based; conditions: MDA-MB-361, 72 h
Summary of the method: (§1)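 Culture conditions: MDA-MB-361 and MDA-MB-453 grown in L-15 without CO2. NCI-N87, NCI-H1781 and NCI-H1975 grown in RPMI with 1 mM sodium pyruvate under 5% CO2. JIMT-1 grown in DMEM (4.5 g/L glucose) under 5% CO2. MDA-MB-175 grown in L-15 without CO2. All media contained 10% FBS and 1% penicillin-streptomycin, 37 °C. Growth inhibition/GI50 read-out was run per a cited earlier protocol.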

[8] = molecular target: Insulin receptor (Homo sapiens, UniProt P06213); test: Inhibition of IR
[9] = Half life in rat liver microsomes at 5 uM; conditions: liver microsomes
[10] = molecular target: Mast/stem cell growth factor receptor Kit (Homo sapiens, UniProt P10721); test: Inhibition of cKIT
[11] = molecular target: Receptor tyrosine-protein kinase erbB-4 (Homo sapiens, UniProt Q15303); test: Inhibition of HER4 preincubated for 10 mins followed by incubation for 30 mins by fluorescence polarization assay
[12] = Cytotoxicity against human NCI-H1781 cells expressing HER-2 G776insV_G/C after 72 hrs by SRB assay; assay type: functional, cell-based; conditions: NCI-H1781, 72 h; summary of the method: as §1
[13] = molecular target: Tyrosine-protein kinase ABL1 (Homo sapiens, UniProt P00519); test: Inhibition of Abl
[14] = Half life in human liver microsomes at 5 uM; conditions: liver microsomes
[15] = molecular target: Dual specificity mitogen-activated protein kinase kinase 1 (Homo sapiens, UniProt Q02750); test: Inhibition of MEK1
Dual specificity mitogen-activated protein kinase kinase 1, sequence (Q02750 whole entry): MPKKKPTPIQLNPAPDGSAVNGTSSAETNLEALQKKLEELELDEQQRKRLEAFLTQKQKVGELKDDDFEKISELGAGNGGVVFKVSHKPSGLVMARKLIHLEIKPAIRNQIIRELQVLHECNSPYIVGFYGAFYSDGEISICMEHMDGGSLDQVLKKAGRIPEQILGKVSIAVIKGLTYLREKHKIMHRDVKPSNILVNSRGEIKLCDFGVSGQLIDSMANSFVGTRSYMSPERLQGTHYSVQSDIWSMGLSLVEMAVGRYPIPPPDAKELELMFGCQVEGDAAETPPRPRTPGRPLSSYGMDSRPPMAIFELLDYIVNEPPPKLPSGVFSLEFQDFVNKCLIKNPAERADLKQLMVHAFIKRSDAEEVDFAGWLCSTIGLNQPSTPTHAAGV

[16] = molecular target: Hepatocyte growth factor receptor (Homo sapiens, UniProt P08581); test: Inhibition of MET
[17] = molecular target: Tyrosine-protein kinase SYK (Homo sapiens, UniProt P43405); test: Inhibition of Syk
[18] = molecular target: Insulin-like growth factor 1 receptor (Homo sapiens, UniProt P08069); test: Inhibition of IGF-1R
[19] = Cytotoxicity against human MDA-MB-175 cells expressing Src, Ret and low HER-2 after 72 hrs by SRB assay; assay type: functional, cell-based; summary of the method: as §1
[20] = molecular target: Cyclin-dependent kinase 1/cyclin B1 (Homo sapiens, UniProt P06493); test: Inhibition of CDK1/cyclin B; assay type: protein-complex assay
[21] = system: SK-BR-3; test: Cytotoxicity against human SKBR3 cells overexpressing HER-2 gene after 72 hrs by SRB assay; assay type: functional, cell-based; conditions: SK-BR-3, 72 h
Summary of the method: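 A431 and SK-Br3 cells grown in DMEM (4.5 g/L glucose, 1.5 g/L sodium bicarbonate) with 10% FBS at 37 °C, humidified 5% CO2. Proliferation/growth inhibition IC50 values are means of three independent experiments, each run in duplicate.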

[22] = system: MDA-MB-453; test: Cytotoxicity against PTEN-deficient human MDA-MB-453 cells expressing HER-2, and PIK3CA mutant after 72 hrs by SRB assay; assay type: functional, cell-based; conditions: MDA-MB-453, 72 h; summary of the method: as §1
[23] = Cytotoxicity against human JIMT1 cells expressing low HER-2 after 72 hrs by SRB assay; assay type: functional, cell-based; conditions: JIMT-1, 72 h; summary of the method: as §1
[24] = molecular target: Platelet-derived growth factor receptor alpha (Homo sapiens, UniProt P16234); test: Inhibition of PDGFRalpha
[25] = molecular target: Platelet-derived growth factor receptor beta (Homo sapiens, UniProt P09619); test: Inhibition of PDGFRbeta
Platelet-derived growth factor receptor beta, sequence (P09619 whole entry): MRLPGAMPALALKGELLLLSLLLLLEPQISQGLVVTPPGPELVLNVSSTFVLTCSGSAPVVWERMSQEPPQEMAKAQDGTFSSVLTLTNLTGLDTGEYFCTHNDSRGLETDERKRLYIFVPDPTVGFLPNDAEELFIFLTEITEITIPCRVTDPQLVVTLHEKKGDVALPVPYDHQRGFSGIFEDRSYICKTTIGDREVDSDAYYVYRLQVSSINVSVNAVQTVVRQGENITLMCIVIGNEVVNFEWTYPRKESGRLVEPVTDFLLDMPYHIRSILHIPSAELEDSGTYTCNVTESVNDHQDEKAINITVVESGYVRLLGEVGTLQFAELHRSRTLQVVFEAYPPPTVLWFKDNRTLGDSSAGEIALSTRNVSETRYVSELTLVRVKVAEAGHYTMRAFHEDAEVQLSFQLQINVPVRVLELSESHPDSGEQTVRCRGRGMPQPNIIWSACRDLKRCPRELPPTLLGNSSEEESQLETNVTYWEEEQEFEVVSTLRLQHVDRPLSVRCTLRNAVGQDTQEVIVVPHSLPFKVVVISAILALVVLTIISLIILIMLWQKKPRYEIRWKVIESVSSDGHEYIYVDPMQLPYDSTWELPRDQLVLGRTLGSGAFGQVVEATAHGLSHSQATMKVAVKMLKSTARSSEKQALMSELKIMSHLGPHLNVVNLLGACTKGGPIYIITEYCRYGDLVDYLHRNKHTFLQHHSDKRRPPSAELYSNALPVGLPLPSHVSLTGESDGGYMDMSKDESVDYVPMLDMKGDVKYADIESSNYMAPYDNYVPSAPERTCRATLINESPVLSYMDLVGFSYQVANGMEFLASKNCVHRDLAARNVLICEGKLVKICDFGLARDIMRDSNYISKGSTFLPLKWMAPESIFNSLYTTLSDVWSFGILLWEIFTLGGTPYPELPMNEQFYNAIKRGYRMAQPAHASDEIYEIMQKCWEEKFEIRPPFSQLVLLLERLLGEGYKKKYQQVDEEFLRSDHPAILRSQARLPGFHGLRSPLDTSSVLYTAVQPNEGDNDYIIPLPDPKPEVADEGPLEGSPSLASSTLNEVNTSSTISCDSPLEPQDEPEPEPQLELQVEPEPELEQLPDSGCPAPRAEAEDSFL

[26] = molecular target: Vascular endothelial growth factor receptor 1 (Homo sapiens, UniProt P17948); test: Inhibition of Flt1
[27] = molecular target: Focal adhesion kinase 1 (Homo sapiens, UniProt Q05397); test: Inhibition of FAK
[28] = molecular target: Receptor-type tyrosine-protein kinase FLT3 (Homo sapiens, UniProt P36888); test: Inhibition of Flt3
Receptor-type tyrosine-protein kinase FLT3, sequence (P36888 whole entry): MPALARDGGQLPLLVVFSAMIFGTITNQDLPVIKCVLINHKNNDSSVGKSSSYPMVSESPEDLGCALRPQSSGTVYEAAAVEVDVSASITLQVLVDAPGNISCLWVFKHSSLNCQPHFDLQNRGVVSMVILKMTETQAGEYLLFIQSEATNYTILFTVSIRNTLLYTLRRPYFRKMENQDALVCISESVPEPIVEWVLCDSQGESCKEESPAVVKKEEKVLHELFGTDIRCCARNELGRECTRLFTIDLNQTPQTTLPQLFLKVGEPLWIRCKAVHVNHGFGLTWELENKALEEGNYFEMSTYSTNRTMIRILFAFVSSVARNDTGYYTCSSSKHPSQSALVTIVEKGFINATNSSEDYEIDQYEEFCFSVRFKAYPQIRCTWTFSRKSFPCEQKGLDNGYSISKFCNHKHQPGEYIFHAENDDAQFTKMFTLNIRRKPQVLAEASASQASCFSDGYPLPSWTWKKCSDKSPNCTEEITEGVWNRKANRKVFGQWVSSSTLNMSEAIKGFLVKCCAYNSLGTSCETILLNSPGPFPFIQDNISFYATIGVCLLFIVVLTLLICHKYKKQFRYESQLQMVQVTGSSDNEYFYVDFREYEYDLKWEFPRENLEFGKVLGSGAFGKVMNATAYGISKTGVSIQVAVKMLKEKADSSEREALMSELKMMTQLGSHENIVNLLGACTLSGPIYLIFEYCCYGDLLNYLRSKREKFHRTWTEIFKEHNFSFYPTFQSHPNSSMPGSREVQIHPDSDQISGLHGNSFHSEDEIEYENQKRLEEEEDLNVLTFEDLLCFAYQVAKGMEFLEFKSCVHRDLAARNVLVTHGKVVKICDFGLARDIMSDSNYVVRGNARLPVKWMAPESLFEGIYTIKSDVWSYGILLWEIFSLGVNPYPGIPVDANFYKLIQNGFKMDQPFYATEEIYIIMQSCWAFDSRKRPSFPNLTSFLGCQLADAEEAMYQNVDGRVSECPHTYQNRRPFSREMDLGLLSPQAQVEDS

[29] = Half life in dog liver microsomes at 5 uM; conditions: liver microsomes
[30] = molecular target: Receptor tyrosine-protein kinase erbB-2 (Homo sapiens, UniProt P04626); test: Inhibition of HER2 preincubated for 10 mins followed by incubation for 30 mins by fluorescence polarization assay
[31] = Half life in mouse liver microsomes at 5 uM; conditions: liver microsomes
[32] = system: NCI-N87; test: Cytotoxicity against human NCI-N87 cells expressing HER-2 after 72 hrs by SRB assay; assay type: functional, cell-based; conditions: NCI-N87, 72 h; summary of the method: as §1
[33] = system: NCI-H1975; test: Cytotoxicity against human NCI-H1975 cells expressing EGFR L858R/T790M mutant after 72 hrs by SRB assay; assay type: functional, cell-based; conditions: NCI-H1975, 72 h
Summary of the method: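 NCI-N87, NCI-H1781 and NCI-H1975 grown in RPMI with 1 mM sodium pyruvate under 5% CO2. JIMT-1 grown in DMEM (4.5 g/L glucose) under 5% CO2. All media contained 10% FBS and 1% penicillin-streptomycin, 37 °C. Growth inhibition/GI50 read-out was run per a cited earlier protocol.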

5'-AMP-activated protein kinase catalytic subunit alpha-1, sequence (Q13131 whole entry): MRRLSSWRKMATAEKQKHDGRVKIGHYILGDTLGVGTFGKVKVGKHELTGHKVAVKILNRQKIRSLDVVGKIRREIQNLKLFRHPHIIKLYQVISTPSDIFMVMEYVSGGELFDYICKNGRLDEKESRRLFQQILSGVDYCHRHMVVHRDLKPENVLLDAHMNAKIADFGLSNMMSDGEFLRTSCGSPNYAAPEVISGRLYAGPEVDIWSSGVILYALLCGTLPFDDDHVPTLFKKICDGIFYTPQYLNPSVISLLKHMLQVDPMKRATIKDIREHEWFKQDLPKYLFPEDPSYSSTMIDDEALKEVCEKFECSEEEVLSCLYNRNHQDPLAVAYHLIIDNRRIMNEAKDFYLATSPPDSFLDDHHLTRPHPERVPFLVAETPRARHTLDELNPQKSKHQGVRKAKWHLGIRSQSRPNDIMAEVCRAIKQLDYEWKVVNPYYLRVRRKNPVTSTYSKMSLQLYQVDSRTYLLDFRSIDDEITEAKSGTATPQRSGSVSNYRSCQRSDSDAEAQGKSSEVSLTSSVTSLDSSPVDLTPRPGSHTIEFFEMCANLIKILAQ
Aurora kinase A, sequence (O14965 whole entry): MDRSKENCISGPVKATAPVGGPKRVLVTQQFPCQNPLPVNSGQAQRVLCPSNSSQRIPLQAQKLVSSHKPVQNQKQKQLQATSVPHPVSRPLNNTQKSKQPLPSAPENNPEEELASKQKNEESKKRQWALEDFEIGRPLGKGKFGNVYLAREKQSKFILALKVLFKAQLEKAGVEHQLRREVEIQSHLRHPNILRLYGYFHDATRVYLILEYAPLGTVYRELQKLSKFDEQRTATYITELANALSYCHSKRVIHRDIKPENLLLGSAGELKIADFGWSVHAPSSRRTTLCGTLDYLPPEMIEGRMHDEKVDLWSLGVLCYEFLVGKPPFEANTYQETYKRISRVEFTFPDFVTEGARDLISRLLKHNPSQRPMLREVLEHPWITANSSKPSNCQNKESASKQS
Serine/threonine-protein kinase STK11, sequence (Q15831 whole entry): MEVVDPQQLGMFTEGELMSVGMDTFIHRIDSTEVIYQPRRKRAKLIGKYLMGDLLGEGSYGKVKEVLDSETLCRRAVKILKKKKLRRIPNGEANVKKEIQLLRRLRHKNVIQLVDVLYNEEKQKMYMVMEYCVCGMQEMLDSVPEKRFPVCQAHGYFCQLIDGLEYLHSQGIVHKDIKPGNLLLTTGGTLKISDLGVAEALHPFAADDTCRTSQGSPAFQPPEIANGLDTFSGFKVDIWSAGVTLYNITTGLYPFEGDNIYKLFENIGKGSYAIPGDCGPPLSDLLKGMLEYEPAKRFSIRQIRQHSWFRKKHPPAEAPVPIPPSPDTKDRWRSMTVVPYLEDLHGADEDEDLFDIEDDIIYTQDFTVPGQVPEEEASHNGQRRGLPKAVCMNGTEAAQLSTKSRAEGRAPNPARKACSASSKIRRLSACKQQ

With C=CC(=O)NCc1coc(-c2c(N)ncnc2Nc2ccc(OCc3ccccn3)c(Cl)c2)n1 the IC50 [1] was greater than 3 µM, the IC50 [2] was greater than 3 µM and the IC50 [3] was greater than 3 µM. For the same molecule, the IC50 [4] was greater than 3 µM, the IC50 [5] was greater than 3 µM and the IC50 [6] was greater than 3 µM. For the same molecule, the IC50 [7] was 0.562 µM, the IC50 [8] was greater than 3 µM and the half-life at 5 µM [9] was 23 min. It also gave an IC50 [10] greater than 3 µM, an IC50 [11] of 0.004 µM and an IC50 [12] of 0.022 µM. For the same molecule, the IC50 [13] was greater than 3 µM, the half-life at 5 µM [14] was 25 min and the IC50 [15] was greater than 3 µM. It also gave an IC50 [16] greater than 3 µM, an IC50 [17] greater than 3 µM and an IC50 [18] greater than 3 µM. It also gave an IC50 [19] of 0.0016 µM, an IC50 [20] greater than 3 µM and an IC50 [21] of 0.0007 µM. It also gave an IC50 [22] of 0.005 µM, an IC50 [23] of 1.88 µM and an IC50 [24] greater than 3 µM. It also gave an IC50 [25] greater than 3 µM, an IC50 [26] greater than 3 µM and an IC50 [27] greater than 3 µM. The IC50 [28] was greater than 3 µM, the half-life at 5 µM [29] was 46 min and the IC50 [30] was 0.0224 µM. It also gave a half-life at 5 µM [31] of 17 min.

CS(=O)(=O)CCNCc1ccc(-c2ccc3ncnc(Nc4ccc(OCc5cccc(F)c5)c(Cl)c4)c3c2)o1 [LAPATINIB] showed an IC50 [32] of 0.036 µM, an IC50 [7] of 1.03 µM and an IC50 [12] of 3.05 µM. It also gave an IC50 [19] of 0.0444 µM, an IC50 [22] of 0.555 µM and an IC50 [23] greater than 10 µM. For the same molecule, the IC50 [33] was greater than 1 µM.

Reference: ChEMBL document CHEMBL2034880, “Synthesis and biological evaluation of pyrimidine-based dual inhibitors of human epidermal growth factor receptor 1 (HER-1) and HER-2 tyrosine kinases” (J Med Chem, 2012)
